Data from ChEMBL document CHEMBL4028902, “Azetidine and Piperidine Carbamates as Efficient, Covalent Inhibitors of Monoacylglycerol Lipase” (J Med Chem, 2017).
Activity calls are given as the source filed them. No cut-off for these calls is given here.

What was measured:
[1] = target: T1, CES1 (liver carboxylesterase 1) (Homo sapiens, UniProt P23141); assay: Inhibition of human CES1 at 10 uM relative to control
T1 sequence (P23141 whole entry): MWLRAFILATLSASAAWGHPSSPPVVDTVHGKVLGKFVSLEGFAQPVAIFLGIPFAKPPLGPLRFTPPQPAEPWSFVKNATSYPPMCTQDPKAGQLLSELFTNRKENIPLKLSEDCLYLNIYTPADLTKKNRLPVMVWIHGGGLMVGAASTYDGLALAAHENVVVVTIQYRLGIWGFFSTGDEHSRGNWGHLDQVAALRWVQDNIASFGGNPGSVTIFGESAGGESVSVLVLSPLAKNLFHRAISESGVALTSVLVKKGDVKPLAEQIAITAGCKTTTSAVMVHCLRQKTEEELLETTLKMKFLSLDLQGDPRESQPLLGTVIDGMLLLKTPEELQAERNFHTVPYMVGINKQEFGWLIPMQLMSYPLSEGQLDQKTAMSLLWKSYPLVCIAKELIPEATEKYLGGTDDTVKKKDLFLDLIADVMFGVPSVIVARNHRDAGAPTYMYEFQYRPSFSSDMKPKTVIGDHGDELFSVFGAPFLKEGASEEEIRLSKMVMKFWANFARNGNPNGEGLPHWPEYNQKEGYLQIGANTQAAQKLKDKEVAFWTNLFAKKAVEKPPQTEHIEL

[2] = Ratio of unbound drug level in C57Bl6 mouse brain to plasma at 1 to 10 mg/kg, sc; type: ADME, organism-based
Mus musculus [3] = assay: In vivo inhibition of MAGL in C57Bl6 mouse assessed as increase in 2-AG levels in brain at 1 mg/kg, sc measured at 2 hrs by LC-MS/MS method; type: functional, organism-based
Procedure, shortened: (§1)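 C57Bl6 mice, 7 weeks old, 4 per cage, food and water ad libitum, dosed subcutaneously in DMSO/Cremophor/saline (5:5:90, v/v/v). Brains taken after isoflurane, cardiac puncture and cervical dislocation at 0.5, 1, 2, 4, 8, 12 and 24 h (3 mice per time point); vehicle group at 1 h. Frozen in liquid nitrogen, homogenized in 3 volumes PMSF/NH4OAc buffer pH 2.0, d5-2-AG internal standard, ACN extraction, LC-MS/MS (positive ESI, SRM).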

[4] = Cmax in C57Bl6 mouse brain at 1 mg/kg, sc; type: ADME, organism-based; design: dose 1 mg/kg, route subcutaneous
Procedure, shortened: (§2)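 Subcutaneous dosing of C57Bl6 mice in DMSO/Cremophor/saline (5:5:90). Plasma (NaF/K2EDTA tubes) and cerebellum collected at 0.5–24 h, 3 mice per time point. Cerebellum diluted 1:4 (w/v) with water and homogenized; samples deproteinated with methanol/acetonitrile plus internal standard, then HPLC-MS/MS. LLOQ 1.0 ng/mL plasma, 0.5 ng/mL brain homogenate. PK parameters by noncompartmental analysis.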

Mus musculus [5] = assay: In vivo inhibition of MAGL in C57Bl6 mouse assessed as increase in 2-AG levels in brain at 10 mg/kg, sc measured after 24 hrs by LC-MS/MS method; type: functional, organism-based; procedure, shortened: as §1
[6] = target: T2, Platelet-activating factor acetylhydrolase (Homo sapiens) (UniProt Q13093); details: 10 uM
T2 sequence (whole entry): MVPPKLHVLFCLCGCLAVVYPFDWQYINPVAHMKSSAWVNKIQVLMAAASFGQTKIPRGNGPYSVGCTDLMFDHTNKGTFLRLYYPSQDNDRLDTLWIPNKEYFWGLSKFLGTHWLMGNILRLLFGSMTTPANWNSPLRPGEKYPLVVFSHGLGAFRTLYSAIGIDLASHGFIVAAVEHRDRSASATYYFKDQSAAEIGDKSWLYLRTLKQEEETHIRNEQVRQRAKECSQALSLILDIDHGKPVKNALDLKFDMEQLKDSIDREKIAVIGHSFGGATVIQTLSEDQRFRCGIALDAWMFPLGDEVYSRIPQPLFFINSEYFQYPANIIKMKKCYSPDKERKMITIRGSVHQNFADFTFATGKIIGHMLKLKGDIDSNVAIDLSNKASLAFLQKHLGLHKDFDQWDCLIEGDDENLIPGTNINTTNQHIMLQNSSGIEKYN

[7] = Lipophilicity, log D of the compound; type: physicochemical; details: octanol/water
Liver carboxylesterase 1 = target: T3, Liver carboxylesterase 1 (Homo sapiens, UniProt P23141); assay: Inhibition of human CES1 at 1 to 10 uM relative to control
T3 sequence (P23141 whole entry): T1 sequence (P23141 whole entry)

[8] = target: T2, Platelet-activating factor acetylhydrolase (Homo sapiens); assay: Inhibition of human PLA2G7 at 1 to 10 uM relative to control
Mus musculus [9] = assay: In vivo inhibition of MAGL in C57Bl6 mouse assessed as increase in 2-AG levels in brain at 10 mg/kg, sc after 8 hrs by LC-MS/MS method relative to control; type: functional; procedure, shortened: as §1
[10] = Tmax in C57Bl6 mouse at 10 mg/kg, sc; type: ADME, organism-based; details: in vivo; procedure, shortened: as §2
Brain [11] = assay: Unbound drug level in C57Bl6 mouse brain at 10 mg/kg, sc at 0.5 hrs; type: ADME, organism-based; details: in vivo; procedure, shortened: as §2
Mus musculus [12] = assay: Time required for unbound brain concentration to reach above in vitro IC50 for recombinant human MAGL in C57Bl6 mouse at 10 mg/kg, sc; procedure, shortened: as §2
Mus musculus [13] = assay: In vivo inhibition of MAGL in C57Bl6 mouse assessed as increase in 2-AG levels in brain at 1 mg/kg, sc measured at 0.5 hrs by LC-MS/MS method relative to control; type: functional; procedure, shortened: as §1
Mus musculus [14] = assay: In vivo inhibition of MAGL in C57Bl6 mouse assessed as increase in 2-AG levels in brain at 1 mg/kg, sc measured after 1 to 24 hrs by LC-MS/MS method; type: functional, organism-based; procedure, shortened: as §1
Brain [15] = assay: Unbound drug level in C57Bl6 mouse brain at 1 mg/kg, sc at 0.5 hrs; type: ADME, organism-based; details: in vivo; procedure, shortened: as §2
Brain [16] = assay: Ratio of unbound drug level in C57Bl6 mouse brain at 10 mg/kg, sc to 1 mg/kg, sc; type: ADME, organism-based; details: in vivo; procedure, shortened: as §2
[17] = target: T4, Monoglyceride lipase (Homo sapiens) (UniProt Q99685); assay: Inhibition of MAGL in human brain vascular pericytes; type: cell-based
T4 sequence (whole entry): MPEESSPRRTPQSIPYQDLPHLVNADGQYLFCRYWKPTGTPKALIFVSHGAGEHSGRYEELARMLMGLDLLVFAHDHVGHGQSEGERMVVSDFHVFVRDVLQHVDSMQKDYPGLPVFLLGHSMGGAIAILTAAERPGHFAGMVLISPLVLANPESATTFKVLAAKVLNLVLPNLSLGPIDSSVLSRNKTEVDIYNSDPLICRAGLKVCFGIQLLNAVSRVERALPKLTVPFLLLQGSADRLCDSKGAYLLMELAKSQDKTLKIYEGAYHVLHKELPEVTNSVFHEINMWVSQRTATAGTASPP
Procedure, shortened: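 Human brain vascular pericytes grown in DMEM/F12 with 5% heat-inactivated FBS and pericyte growth supplement, then given alkyne-tagged probe (1000× DMSO stock) in medium for 1 h at 37 °C. Pellets lysed in PBS/0.25% SDS, proteome normalized to 1.0 mg/mL, Cu-catalyzed click with TAMRA azide, SDS-PAGE in-gel fluorescence. Two MAGL bands averaged; two biological replicates fitted to a dose–response curve.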

| SMILES | inhibition at 10 µM [1] [%] | Kp uu [2] | inhibition (Mus musculus [3]) | Cmax [4] [nM] | inhibition (Mus musculus [5]) | inhibition [6] [%] | logD [7] | inhibition (INH) (Liver carboxylesterase 1) [%] | inhibition [8] [%] | fold change (FC) (Mus musculus [9]) | Tmax [10] [min] | Drug uptake(free) (Brain [11]) [nM] | Time (Mus musculus [12]) [h] | fold change (FC) (Mus musculus [13]) | inhibition (Mus musculus [14]) | Drug uptake(free) (Brain [15]) [nM] | Ratio (Brain [16]) | inhibition [17] |
| --- | --- | --- | --- | --- | --- | --- | --- | --- | --- | --- | --- | --- | --- | --- | --- | --- | --- | --- |
| O=C(OC(C(F)(F)F)C(F)(F)F)N1CCC(c2ccn(-c3ccccc3)n2)CC1 | > 70 | 0.5 | Active | 0.14 | Active | > 70 |  |  |  |  |  |  |  |  |  |  |  |  |
| O=C(OC(C(F)(F)F)C(F)(F)F)N1CC(c2ccn(-c3ccccc3)n2)C1 |  |  |  |  |  |  | 4.3 | > 70 | > 70 | 5 | 30 | 2 | 8 | 3 | inactive | 0.02 | 100 | Active |
